Source: ChEMBL document CHEMBL1138529, “Efficacy, pharmacokinetics, and metabolism of tetrahydroquinoline inhibitors of Plasmodium falciparum protein farnesyltransferase” (Antimicrob Agents Chemother, 2007)
Active and inactive are the calls of the source.

Legend:
Salmonella typhimurium = assay: Toxicity against Salmonella enterica serovar Typhimurium TA98; format: organism-based, Salmonella enterica subsp. enterica serovar Typhimurium; conditions: in vivo
Method in brief: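 Ames fluctuation test in S. Typhimurium TA98 (frameshift) and TA100 (base substitution), with and without rat liver S9. Tested at 5, 10, 50 and 100 μM plus higher concentrations, 48 wells each, in histidine-free liquid medium for 96 h. Growth read spectrophotometrically by pH-indicator color change. Bacterial cytotoxicity assayed in parallel at the same concentrations.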

Rattus norvegicus [1] = assay: Toxicity in Plasmodium berghei NK65 infected Sprague-Dawley rat assessed as effect on electrolyte levels at 50 mg/kg, perorally administered every 8 hrs for 3 days; format: organism-based; set-up: dose 50 mg/kg, route oral; conditions: in vivo, po
Method in brief: (§1)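 Female Sprague-Dawley rats, 10-12 weeks, n = 3 per schedule. Dosed 50 mg/kg by oral gavage every 8 h or every 12 h for 72 h. At the end of dosing, blood was sent to a clinical laboratory for complete blood counts, white cell differentials, electrolytes, glucose, renal function, liver enzymes and cholesterol.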

[2] = molecular target: Type-1 angiotensin II receptor (Homo sapiens) (UniProt P30556); assay: Inhibition of angiotensin AT1 receptor at 10 uM
Type-1 angiotensin II receptor (Homo sapiens), sequence (P30556 whole entry): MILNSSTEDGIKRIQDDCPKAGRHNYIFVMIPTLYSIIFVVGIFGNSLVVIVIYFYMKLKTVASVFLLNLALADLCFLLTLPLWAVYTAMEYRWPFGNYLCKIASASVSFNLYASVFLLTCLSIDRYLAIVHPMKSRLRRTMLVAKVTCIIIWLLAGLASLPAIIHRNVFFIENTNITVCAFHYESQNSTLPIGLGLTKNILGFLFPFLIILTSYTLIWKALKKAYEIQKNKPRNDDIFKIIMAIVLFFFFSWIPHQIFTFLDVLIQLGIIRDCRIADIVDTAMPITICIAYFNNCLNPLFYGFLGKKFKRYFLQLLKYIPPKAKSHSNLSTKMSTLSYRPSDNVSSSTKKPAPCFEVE
Method in brief: (§2)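 Radioligand displacement at a contract lab across a panel of 50 receptors, ion channels and transporters, single test concentration 10 μM; loss of specific ligand binding reported as percent, with >50% decrease counted as significant.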

[3] = molecular target: C-X-C chemokine receptor type 2 (Homo sapiens) (UniProt P25025); assay: Inhibition of CXCR2 receptor at 10 uM
C-X-C chemokine receptor type 2 (Homo sapiens), sequence (P25025 whole entry): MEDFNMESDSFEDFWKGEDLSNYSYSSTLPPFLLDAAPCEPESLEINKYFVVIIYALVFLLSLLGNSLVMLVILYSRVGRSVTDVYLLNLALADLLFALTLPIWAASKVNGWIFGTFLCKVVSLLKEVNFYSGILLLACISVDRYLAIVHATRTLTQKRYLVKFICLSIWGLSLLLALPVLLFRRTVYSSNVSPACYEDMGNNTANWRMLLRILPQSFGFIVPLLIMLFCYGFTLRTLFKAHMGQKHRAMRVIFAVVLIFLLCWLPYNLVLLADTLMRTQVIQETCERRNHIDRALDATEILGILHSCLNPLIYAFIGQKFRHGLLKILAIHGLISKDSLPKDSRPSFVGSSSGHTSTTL
Method in brief: (§3)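 Radioligand displacement screen by a contractor across 50 receptors, ion channels and transporters, test compound at 10 μM; decrease in specific ligand binding expressed as percentage, with >50% decrease taken as significant.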

Rattus norvegicus [4] = assay: Toxicity in Plasmodium berghei NK65 infected Sprague-Dawley rat assessed as effect on cholesterol levels at 50 mg/kg, perorally administered every 12 hrs for 3 days; format: organism-based; set-up: dose 50 mg/kg, route oral; conditions: in vivo, po, in the assay text read “every 8 hrs” for “every 12 hrs”; method in brief: as §1
Rattus norvegicus [5] = assay: Toxicity in Plasmodium berghei NK65 infected Sprague-Dawley rat assessed as effect on electrolyte levels at 50 mg/kg, perorally administered every 12 hrs for 3 days; format: organism-based; set-up: dose 50 mg/kg, route oral; conditions: in vivo, po; method in brief: as §1
Rattus norvegicus [6] = assay: Toxicity in Plasmodium berghei NK65 infected Sprague-Dawley rat assessed as effect on blood counts at 50 mg/kg, perorally administered every 8 hrs for 3 days; format: organism-based; set-up: dose 50 mg/kg, route oral; conditions: in vivo, po; method in brief: as §1
[7] = Cmax in BALB/c mouse at 50 mg/kg, po; format: ADME, organism-based; set-up: dose 50 mg/kg, route oral; conditions: in vivo
Method in brief: (§4)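 50 mg/kg by oral gavage in 3% EtOH-7% Tween 80-90% normal saline to groups of three females (BALB/c mice, 8–10 weeks, tail bleed; Sprague-Dawley rats, 10–12 weeks, saphenous vein). Plasma extracted with acetonitrile/internal standard, LC/MS; means of three animals. Oral elimination half-life depends on absorption rate as well as elimination.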

[8] = Metabolic stability in mouse liver microsomes; format: ADME, Microsome
Method in brief: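 Pooled female liver microsomes at 0.5 mg/ml in 0.1 M potassium phosphate pH 7.4, 3 mM MgCl2, 1 mM EDTA, with NADPH regenerating system (1 mM NADP+, 5 mM glucose-6-phosphate, 1 U/ml G6PDH). Preincubated 10 min at 37°C, then compound added to 1 μM final. Time points quenched with 3 volumes acetonitrile plus internal standard; parent quantified by LC/MS; half-life reported.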

[9] = molecular target: Vasoactive intestinal polypeptide receptor 1 (Homo sapiens) (UniProt P32241); assay: Inhibition of VIP1 receptor at 10 uM; method in brief: as §3
Vasoactive intestinal polypeptide receptor 1 (Homo sapiens), sequence (P32241 whole entry): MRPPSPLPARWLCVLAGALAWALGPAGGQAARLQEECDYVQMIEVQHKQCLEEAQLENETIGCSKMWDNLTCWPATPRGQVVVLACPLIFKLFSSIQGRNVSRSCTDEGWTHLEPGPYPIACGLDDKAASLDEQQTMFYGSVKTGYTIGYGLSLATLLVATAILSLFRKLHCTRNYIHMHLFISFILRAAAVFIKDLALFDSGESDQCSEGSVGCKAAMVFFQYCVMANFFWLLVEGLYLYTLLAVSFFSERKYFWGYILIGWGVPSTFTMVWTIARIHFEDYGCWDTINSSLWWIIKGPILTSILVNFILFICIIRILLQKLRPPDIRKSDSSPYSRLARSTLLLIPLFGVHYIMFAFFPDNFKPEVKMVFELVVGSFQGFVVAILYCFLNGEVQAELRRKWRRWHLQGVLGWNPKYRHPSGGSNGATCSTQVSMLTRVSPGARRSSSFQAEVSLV

[10] = molecular target: Endothelin-1 receptor (Homo sapiens) (UniProt P25101); assay: Inhibition of ETA receptor at 10 uM; method in brief: as §3
Endothelin-1 receptor (Homo sapiens), sequence (P25101 whole entry): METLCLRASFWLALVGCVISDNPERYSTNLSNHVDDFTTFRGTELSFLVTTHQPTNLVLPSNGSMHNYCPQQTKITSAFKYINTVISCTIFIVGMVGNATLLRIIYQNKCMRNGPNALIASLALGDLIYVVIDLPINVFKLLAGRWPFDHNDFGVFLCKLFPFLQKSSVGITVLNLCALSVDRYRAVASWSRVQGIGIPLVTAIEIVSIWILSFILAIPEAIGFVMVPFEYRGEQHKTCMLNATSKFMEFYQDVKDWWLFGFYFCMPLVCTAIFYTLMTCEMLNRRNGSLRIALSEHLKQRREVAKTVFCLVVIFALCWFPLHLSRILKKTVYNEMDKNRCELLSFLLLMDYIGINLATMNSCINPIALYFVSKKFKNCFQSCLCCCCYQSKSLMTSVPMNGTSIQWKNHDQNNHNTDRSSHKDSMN

[11] = Inhibition of somatostatin receptor at 10 uM
Method in brief: (§5)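 Radioligand displacement screen at a 10 μM test concentration, run by a contract lab across a panel of 50 receptors, pharmacologically active ion channels and transporters. The read-out is the decrease in specific radiolabeled ligand binding, expressed as a percentage. A decrease above 50% was considered significant.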

Rattus norvegicus [12] = assay: Toxicity in Plasmodium berghei NK65 infected Sprague-Dawley rat assessed as effect on renal function at 50 mg/kg, perorally administered every 8 hrs for 3 days; format: organism-based; set-up: dose 50 mg/kg, route oral; conditions: in vivo, po; method in brief: as §1
Rattus norvegicus [13] = assay: Toxicity in Plasmodium berghei NK65 infected Sprague-Dawley rat assessed as effect on liver enzyme levels at 50 mg/kg, perorally administered every 8 hrs for 3 days; format: organism-based; set-up: dose 50 mg/kg, route oral; conditions: in vivo, po; method in brief: as §1
[14] = molecular target: Mu-type opioid receptor (Homo sapiens) (UniProt P35372); assay: Inhibition of mu opioid receptor at 10 uM; method in brief: as §2
Mu-type opioid receptor (Homo sapiens), sequence (P35372 whole entry): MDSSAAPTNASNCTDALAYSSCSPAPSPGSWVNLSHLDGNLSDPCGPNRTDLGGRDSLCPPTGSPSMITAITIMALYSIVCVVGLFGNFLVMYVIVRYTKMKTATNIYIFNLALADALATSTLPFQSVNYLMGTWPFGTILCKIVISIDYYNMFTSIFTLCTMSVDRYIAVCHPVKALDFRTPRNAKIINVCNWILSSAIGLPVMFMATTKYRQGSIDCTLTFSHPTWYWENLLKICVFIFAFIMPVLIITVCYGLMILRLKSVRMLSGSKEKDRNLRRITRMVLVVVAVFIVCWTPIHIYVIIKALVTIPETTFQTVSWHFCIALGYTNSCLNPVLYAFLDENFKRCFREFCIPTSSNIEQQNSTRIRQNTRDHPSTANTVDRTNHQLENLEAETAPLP

[15] = Inhibition of Potassium channel at 10 uM; method in brief: as §5
Rattus norvegicus [16] = assay: Toxicity in Sprague-Dawley rat at 50 mg/kg, po; format: organism-based; set-up: dose 50 mg/kg, route oral; conditions: in vivo
Method in brief: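 Female Sprague-Dawley rats, 10-12 weeks, three per group. 50 mg/kg oral gavage in 3% EtOH-7% Tween 80-90% normal saline. Saphenous vein plasma sampled over time, and animals observed for adverse reactions.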

Rattus norvegicus [17] = assay: Toxicity in Plasmodium berghei NK65 infected Sprague-Dawley rat assessed as effect on white blood cell differentials at 50 mg/kg, perorally administered every 8 hrs for 3 days; format: organism-based; set-up: dose 50 mg/kg, route oral; conditions: in vivo, po; method in brief: as §1
[18] = molecular target: 5-hydroxytryptamine receptor 7 (Homo sapiens) (UniProt P34969); assay: Inhibition of 5HT7 receptor at 10 uM; method in brief: as §3
5-hydroxytryptamine receptor 7 (Homo sapiens), sequence (P34969 whole entry): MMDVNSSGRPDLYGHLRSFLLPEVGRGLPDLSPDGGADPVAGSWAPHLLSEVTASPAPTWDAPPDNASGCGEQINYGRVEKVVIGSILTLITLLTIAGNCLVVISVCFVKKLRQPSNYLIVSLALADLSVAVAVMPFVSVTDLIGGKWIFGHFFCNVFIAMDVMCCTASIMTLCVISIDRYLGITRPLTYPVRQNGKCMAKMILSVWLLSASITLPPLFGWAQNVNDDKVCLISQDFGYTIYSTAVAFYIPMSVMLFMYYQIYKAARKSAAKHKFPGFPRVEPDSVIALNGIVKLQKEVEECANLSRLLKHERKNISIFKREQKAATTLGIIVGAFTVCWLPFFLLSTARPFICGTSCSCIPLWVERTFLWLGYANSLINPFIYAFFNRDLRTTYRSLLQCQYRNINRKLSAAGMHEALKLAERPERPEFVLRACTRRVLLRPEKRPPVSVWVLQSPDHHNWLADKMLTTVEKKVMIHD

[19] = molecular target: Sodium-dependent dopamine transporter (Homo sapiens) (UniProt Q01959); assay: Inhibition of DAT at 10 uM; method in brief: as §3
Sodium-dependent dopamine transporter (Homo sapiens), sequence (Q01959 whole entry): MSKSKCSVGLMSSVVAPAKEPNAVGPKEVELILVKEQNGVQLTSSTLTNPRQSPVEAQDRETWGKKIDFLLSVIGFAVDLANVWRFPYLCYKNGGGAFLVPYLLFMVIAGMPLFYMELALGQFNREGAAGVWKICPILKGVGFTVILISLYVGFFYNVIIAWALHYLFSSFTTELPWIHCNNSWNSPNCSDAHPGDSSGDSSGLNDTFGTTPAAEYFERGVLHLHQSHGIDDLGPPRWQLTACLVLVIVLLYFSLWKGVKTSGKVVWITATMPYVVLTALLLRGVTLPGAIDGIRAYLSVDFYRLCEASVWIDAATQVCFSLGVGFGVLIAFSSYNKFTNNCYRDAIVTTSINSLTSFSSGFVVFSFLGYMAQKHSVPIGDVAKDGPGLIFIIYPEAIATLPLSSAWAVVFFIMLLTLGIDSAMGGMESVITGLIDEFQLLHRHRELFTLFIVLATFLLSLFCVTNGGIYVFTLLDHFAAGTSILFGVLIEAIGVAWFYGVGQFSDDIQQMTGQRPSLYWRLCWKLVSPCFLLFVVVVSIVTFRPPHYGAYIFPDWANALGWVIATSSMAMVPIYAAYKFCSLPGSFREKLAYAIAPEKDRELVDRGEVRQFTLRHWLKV

[20] = Elimination half life in BALB/c mouse at 50 mg/kg, po; format: ADME, organism-based; set-up: dose 50 mg/kg, route oral; conditions: in vivo, read-out: beta t1/2; method in brief: as §4
[21] = molecular target: Neurotensin receptor type 1 (Homo sapiens) (UniProt P30989); assay: Inhibition of NTS1 receptor at 10 uM; method in brief: as §3
Neurotensin receptor type 1 (Homo sapiens), sequence (P30989 whole entry): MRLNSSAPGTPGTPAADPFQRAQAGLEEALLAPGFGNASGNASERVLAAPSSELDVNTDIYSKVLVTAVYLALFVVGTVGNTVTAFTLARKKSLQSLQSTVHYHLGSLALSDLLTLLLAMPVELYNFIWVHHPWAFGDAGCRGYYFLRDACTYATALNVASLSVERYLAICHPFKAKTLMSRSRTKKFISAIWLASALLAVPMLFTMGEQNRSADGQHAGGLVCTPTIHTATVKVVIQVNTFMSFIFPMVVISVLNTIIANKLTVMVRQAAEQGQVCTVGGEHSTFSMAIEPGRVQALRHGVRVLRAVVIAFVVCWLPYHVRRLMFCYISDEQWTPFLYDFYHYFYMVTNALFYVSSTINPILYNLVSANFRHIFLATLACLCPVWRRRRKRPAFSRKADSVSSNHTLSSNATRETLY

[22] = molecular target: Vasopressin V1a receptor (Homo sapiens) (UniProt P37288); assay: Inhibition of vasopressin V1a receptor at 10 uM; method in brief: as §2
Vasopressin V1a receptor (Homo sapiens), sequence (P37288 whole entry, looked up): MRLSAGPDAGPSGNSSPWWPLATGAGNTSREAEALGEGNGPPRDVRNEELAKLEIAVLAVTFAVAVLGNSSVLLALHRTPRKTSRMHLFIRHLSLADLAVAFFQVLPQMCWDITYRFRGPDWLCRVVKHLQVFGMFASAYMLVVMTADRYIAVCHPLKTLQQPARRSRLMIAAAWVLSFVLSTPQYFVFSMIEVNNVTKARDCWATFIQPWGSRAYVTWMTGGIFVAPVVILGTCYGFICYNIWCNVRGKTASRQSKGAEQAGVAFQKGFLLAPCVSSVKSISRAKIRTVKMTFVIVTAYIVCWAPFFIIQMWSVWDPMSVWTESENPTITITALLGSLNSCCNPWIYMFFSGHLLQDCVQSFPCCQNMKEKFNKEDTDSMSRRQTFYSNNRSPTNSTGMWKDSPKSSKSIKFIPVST

[23] = AUC in Sprague-Dawley rat at 50 mg/kg, po; format: ADME, organism-based; set-up: dose 50 mg/kg, route oral; conditions: plasma
Method in brief: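 Three female BALB/c mice (lines for mice, 8–10 weeks) or three female Sprague-Dawley rats (10–12 weeks) per group; 50 mg/kg oral gavage in 3% EtOH-7% Tween 80-90% normal saline. Plasma sampled at set times (tail bleed in mice, saphenous vein in rats), extracted with acetonitrile plus internal standard, quantified by LC/MS; AUC as mean of three animals.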

[24] = molecular target: Kappa-type opioid receptor (Homo sapiens) (UniProt P41145); assay: Inhibition of kappa opioid receptor at 10 uM; method in brief: as §2
Kappa-type opioid receptor (Homo sapiens), sequence (P41145 whole entry): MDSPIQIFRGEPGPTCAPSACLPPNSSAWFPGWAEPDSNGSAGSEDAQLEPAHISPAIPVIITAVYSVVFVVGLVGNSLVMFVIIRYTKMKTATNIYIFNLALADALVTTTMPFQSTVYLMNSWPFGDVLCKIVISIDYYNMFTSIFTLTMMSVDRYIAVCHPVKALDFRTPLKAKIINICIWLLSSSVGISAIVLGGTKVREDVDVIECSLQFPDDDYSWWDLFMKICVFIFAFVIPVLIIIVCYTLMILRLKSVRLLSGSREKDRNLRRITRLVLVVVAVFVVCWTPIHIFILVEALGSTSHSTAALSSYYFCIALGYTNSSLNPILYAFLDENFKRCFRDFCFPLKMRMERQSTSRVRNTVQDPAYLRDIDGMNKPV

[25] = Inhibition of L-type calcium channel at verapamil site at 10 uM; method in brief: as §5

Question: What does the source list for `COC(=O)N1CCC(CN(C2Cc3cc(C#N)ccc3N(Cc3cncn3C)C2)S(=O)(=O)c2ccccn2)CC1` (stereo unspecified)?
Answer: Activity (Salmonella typhimurium): Non-toxic; Activity (Rattus norvegicus [1]): Non-toxic; inhibition [2]: inactive; inhibition [3]: inactive; Activity (Rattus norvegicus [4]): Non-toxic; Activity (Rattus norvegicus [5]): Non-toxic; Activity (Rattus norvegicus [6]): Non-toxic; Cmax [7]: 4.2 µM; half-life [8]: 5.8 min; inhibition [9]: inactive; inhibition [10]: inactive; inhibition [11]: inactive; Activity (Rattus norvegicus [12]): Non-toxic; Activity (Rattus norvegicus [13]): Non-toxic; inhibition [14]: inactive; inhibition [15]: inactive; Activity (Rattus norvegicus [16]): Non-toxic; Activity (Rattus norvegicus [17]): Non-toxic; inhibition [18]: inactive; inhibition [19]: inactive; half-life [20]: 18 min; inhibition [21]: inactive; inhibition [22]: 81%; AUC [23]: 10.9 µM·h; inhibition [24]: inactive; inhibition [25]: inactive
